Measurements taken from ChEMBL document CHEMBL4130474, “Spirotriazoline oxindoles: A novel chemical scaffold with in vitro anticancer properties” (Eur J Med Chem, 2017).

Experiments:
[1] = Selectivity index, ratio of IC50 for antiproliferative activity in HEK293T cells to IC50 for antiproliferative activity in human p53 (-/-) human HCT116 cells; type: toxicity, cell-based; settings: HEK293T cells versus p53 (-/-) HCT116 cells, read-out: Ratio IC50
[2] = test system: HEK-293T; test: Antiproliferative activity in human HEK293T cells incubated for 72 hrs by MTT assay; type: cell-based
Procedure, shortened: (§1)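 Cells grown in RPMI 1640 with 10% FBS, penicillin/streptomycin; seeded at 2 × 10⁵ cells/mL, allowed to adhere 24 h, then exposed 72 h to compounds diluted in medium from DMSO stocks. MTT added after medium change, 3 h, formazan dissolved in DMSO, absorbance at 570 nm. Triplicate wells, at least 3 independent experiments; IC50 by non-linear regression.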

[3] = test system: HCT-116; test: Antiproliferative activity in p53 (-/-) human HCT116 cells incubated for 72 hrs by MTS assay; type: functional, cell-based; settings: HCT-116, 72 h
Procedure, shortened: (§2)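 HCT116 p53(+/+) or p53(−/−) seeded at 1 × 10⁵ cells/mL, adhered 24 h, then treated 72 h with compounds diluted from DMSO stocks. Viability by MTS (CellTiter96 AQueous) with absorbance at 490 nm. Duplicate wells, three independent experiments; IC50 by non-linear regression.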

[4] = test system: MCF7; test: Antiproliferative activity in human MCF7 cells incubated for 72 hrs by MTT assay; type: functional, cell-based; settings: MCF7, 72 h; procedure, shortened: as §1
[5] = Selectivity index, ratio of IC50 for antiproliferative activity in HEK293T cells to IC50 for antiproliferative activity in human p53 (+/+) human HCT116 cells; type: toxicity, cell-based; settings: HEK293T cells versus p53 (+/+) HCT116 cells, read-out: Ratio IC50
[6] = test system: MDA-MB-231; test: Antiproliferative activity in human MDA-MB-231 cells incubated for 72 hrs by MTT assay; type: functional, cell-based; settings: MDA-MB-231, 72 h; procedure, shortened: as §1
[7] = test system: HCT-116; test: Antiproliferative activity in p53 (+/+) human HCT116 cells incubated for 72 hrs by MTS assay; type: functional, cell-based; settings: HCT-116, 72 h; procedure, shortened: as §2
[8] = Selectivity index, ratio of IC50 for antiproliferative activity in HEK293T cells to IC50 for antiproliferative activity in human MCF7 cells; type: toxicity, cell-based; settings: HEK293T cells versus MCF7 cells, read-out: Ratio IC50
Procedure, shortened: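 Ratio of HEK 293T IC50 to MCF-7 IC50 from 72 h MTT assays.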

[9] = Potency index, ratio of IC50 for antiproliferative activity in human p53 (+/+) human HCT116 cells to IC50 for antiproliferative activity in human MDA-MB-231 cells; type: functional
[10] = Potency index, ratio of IC50 for antiproliferative activity in human p53 (-/-) human HCT116 cells to IC50 for antiproliferative activity in human MDA-MB-231 cells; type: functional
[11] = Potency index, ratio of IC50 for antiproliferative activity in human MCF7 cells to IC50 for antiproliferative activity in human MDA-MB-231 cells; type: functional
[12] = Selectivity index, ratio of IC50 for antiproliferative activity in HEK293T cells to IC50 for antiproliferative activity in human MDA-MB-231 cells; type: toxicity, cell-based; settings: HEK293T cells versus MDA-MB-231 cells, read-out: Ratio IC50
Procedure, shortened: (§3)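 Ratio of HEK 293T IC50 to MDA-MB-231 IC50 from 72 h MTT assays.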

[13] = […], ratio of IC50 for antiproliferative activity in HEK293T cells to IC50 for antiproliferative activity in human MDA-MB-231 cells; type: toxicity, cell-based; settings: HEK293T cells versus MDA-MB-231 cells, read-out: Ratio IC50; procedure, shortened: as §3
[14] = Potency index, ratio of IC50 for antiproliferative activity in human MDA-MB-231 cells to IC50 for antiproliferative activity in human MCF7 cells; type: functional
Procedure, shortened: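 Ratio of MDA-MB-231 IC50 to MCF-7 IC50 from 72 h MTT assays.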

| SMILES | selectivity ratio [1] | IC50 [2] | IC50 [3] | IC50 [4] | selectivity ratio [5] | IC50 [6] | IC50 [7] | selectivity ratio [8] | Ratio IC50 [9] | Ratio IC50 [10] | Ratio IC50 [11] | selectivity ratio [12] | selectivity ratio [13] | Ratio IC50 [14] |
| --- | --- | --- | --- | --- | --- | --- | --- | --- | --- | --- | --- | --- | --- | --- |
| O=C1Nc2ccc(Cl)cc2C12N(c1ccccc1)N=C(c1ccccc1)N2c1ccccc1 (stereo not drawn) | < 2 | 32.6 µM | 22.1 µM | 19.1 µM | < 2 | 11.7 µM | 21.6 µM | < 2 |  |  |  |  |  |  |
| O=C1Nc2c(Br)cccc2C12N(c1ccccc1)N=C(c1ccccc1)N2c1ccccc1 (stereo not drawn) |  |  |  | 21.8 µM |  | 23.7 µM |  |  |  |  |  |  |  |  |
| O=C1Nc2ccc(Br)cc2C12N(c1ccccc1)N=C(c1ccccc1)N2c1ccc(F)c(Cl)c1 (stereo not drawn) | < 2 | 16.6 µM | 15.9 µM | 11 µM | < 2 | 4.6 µM | 13.5 µM | < 2 | >=2.4 | >=2.4 | >=2.4 | ≥ 2.4 |  |  |
| O=C1Nc2ccccc2C12N(c1ccccc1)N=C(c1ccccc1)N2c1ccc(F)c(Cl)c1 (stereo not drawn) |  |  |  | 19.5 µM |  | 32.3 µM |  |  |  |  |  |  |  |  |
| O=C1Nc2ccccc2C12N(c1ccccc1)N=C(c1cccc(Cl)c1)N2c1ccc(Cl)cc1 (stereo not drawn) | < 2 | 20.5 µM | 16.1 µM | 13.1 µM | < 2 | 11.6 µM | 17.4 µM | < 2 |  |  |  |  |  |  |
| O=C1Nc2ccccc2C12N(c1ccccc1)N=C(c1ccccc1)N2c1ccccc1 (stereo not drawn) |  |  |  | 36.2 µM |  | 23.4 µM |  |  |  |  |  |  |  |  |
| O=C1Nc2ccccc2C12N(c1ccccc1)N=C(c1ccccc1)N2c1ccc(Cl)cc1 (stereo not drawn) | 2.5 to 4.1 | > 100 µM | 18.5 µM | 24.1 µM | 2.5 to 4.1 | 10.7 µM | 15 µM | 2.5 to 4.1 |  |  |  |  | ≥ 2.5 |  |
| O=C1Nc2ccccc2C12N(c1ccccc1Cl)N=C(c1cccc(Cl)c1)N2c1ccc(Cl)cc1 (stereo not drawn) | < 2 | 35 µM | 34.6 µM | 13.1 µM | < 2 | 14.5 µM | 25.3 µM | 2.7 |  |  |  |  |  |  |
| COc1ccc(C2=NN(c3ccccc3)C3(C(=O)Nc4ccc(Br)cc43)N2c2cccc(Cl)c2)cc1 (stereo not drawn) | < 2 | 25.9 µM | 25.8 µM | 12.3 µM | < 2 | 14.1 µM | 22.2 µM | < 2 |  |  |  |  |  |  |
| O=C1Nc2ccccc2C12N(c1cccc(Cl)c1)N=C(c1ccccc1)N2c1ccc(Cl)cc1 (stereo not drawn) | < 2 | 15.4 µM | 18.5 µM | 14.2 µM | < 2 | 15.7 µM | 19.8 µM | < 2 |  |  |  |  |  |  |
| O=C1Nc2ccc(Br)cc2C12N(c1cccc(Cl)c1)N=C(c1cccc(Cl)c1)N2c1cccc(Cl)c1 (stereo not drawn) | < 2 | 9 µM | 9 µM | 6.9 µM | < 2 | 7 µM | 10.2 µM | < 2 |  |  |  |  |  |  |
| O=C1Nc2ccc(Br)cc2C12N(c1ccccc1)N=C(c1cccc(Cl)c1)N2c1cccc(Cl)c1 (stereo not drawn) | < 2 | 12.5 µM | 13 µM | 8 µM | < 2 | 10.2 µM | 12.6 µM | < 2 |  |  |  |  |  |  |
| O=C1Nc2c(Cl)cccc2[C@]12[C@@H](c1ccccc1)C(c1ccccc1)=NN2c1ccccc1 |  | > 100 µM |  | 22.4 µM |  | 16.9 µM |  | > 4.5 |  |  |  |  |  |  |
| COc1ccc(C2=N[C@@H](c3ccc(Cl)cc3)[C@@H](c3ccc(Cl)cc3)N2C(=O)N2CCNC(=O)C2)c(OC(C)C)c1 [NUTLIN-3] |  |  | 47.8 µM |  |  |  |  |  |  |  |  |  |  |  |
| O=C1Nc2ccccc2C12N(c1ccc(Cl)cc1)N=C(c1ccccc1)N2c1ccc(Cl)cc1 (stereo not drawn) | < 2 | 15.8 µM | 18.7 µM | 10.1 µM | < 2 | 9 µM | 18.5 µM | < 2 |  |  |  |  |  |  |
| O=C1Nc2ccccc2[C@]12[C@@H](c1ccccc1)C(c1ccccc1)=NN2c1ccccc1 |  |  |  | > 100 µM |  |  |  |  |  |  |  |  |  |  |
| O=C1Nc2ccc(Cl)cc2[C@]12[C@@H](c1ccccc1)C(c1ccccc1)=NN2c1ccccc1 |  |  |  | 37.7 µM |  |  |  |  |  |  |  |  |  |  |
| O=C1Nc2c(Cl)cccc2C12N(c1ccccc1)N=C(c1ccccc1)N2c1ccccc1 (stereo not drawn) | 2.5 to 4.2 | > 100 µM | 20.1 µM | 10.8 µM | 2.5 to 4.2 | 8.9 µM | 23.7 µM | 2.5 to 9.3 |  |  |  |  | ≥ 2.5 |  |
| O=C1Nc2ccc(Br)cc2C12N(c1ccccc1)N=C(c1ccc(Cl)cc1)N2c1cccc(Cl)c1 (stereo not drawn) | < 2 | 20.3 µM | 10.8 µM | 10.1 µM | < 2 | 14.6 µM | 10.8 µM | < 2 |  |  |  |  |  |  |
| O=C1Nc2ccc(Br)cc2C12N(c1ccc(Cl)cc1)N=C(c1ccccc1)N2c1cccc(Cl)c1 (stereo not drawn) | < 2 | 16.2 µM | 17.2 µM | 11.4 µM | < 2 | 15 µM | 15 µM | < 2 |  |  |  |  |  |  |
| O=C1Nc2ccc(Br)cc2C12N(c1ccccc1)N=C(c1ccccc1)N2c1ccc(Cl)cc1 (stereo not drawn) | < 2 | 21.6 µM | 18.2 µM | 16.8 µM | < 2 | 5.2 µM | 16.3 µM | < 2 | >=2.4 | >=2.4 | >=2.4 | ≥ 2.4 |  |  |
| O=C1Nc2ccc(Br)cc2C12N(c1ccccc1Cl)N=C(c1ccccc1)N2c1cccc(Cl)c1 (stereo not drawn) | < 2 | 20.9 µM | 31.6 µM | 10.2 µM | < 2 | 11.7 µM | 21.5 µM | < 2 |  |  |  |  |  |  |
| O=C1Nc2ccc(Br)cc2[C@]12[C@@H](c1cccc(Cl)c1)C(c1ccccc1)=NN2c1ccccc1 |  |  |  | 10 µM |  | 12.6 µM |  |  |  |  |  |  |  |  |
| O=C1Nc2ccccc2C12N(c1ccccc1)N=C(c1ccccc1)N2c1cccc(Cl)c1 (stereo not drawn) | < 2 | 25.7 µM | 22.1 µM | 13.7 µM | < 2 | 12.5 µM | 19.9 µM | < 2 |  |  |  |  |  |  |
| O=C1Nc2ccccc2C12N(c1ccccc1)N=C(c1ccc(Cl)cc1)N2c1ccc(Cl)cc1 (stereo not drawn) | < 2 | 22.7 µM | 18.5 µM | 10.9 µM | < 2 | 8.2 µM | 16.8 µM | 2.1 |  |  |  |  |  |  |
| O=C1Nc2ccc(Br)cc2[C@]12[C@@H](c1ccccc1)C(c1ccccc1)=NN2c1ccccc1 |  | > 100 µM |  | 7.3 µM |  | > 100 µM |  | > 13.7 |  |  |  |  |  | > 13.7 |
| O=C1Nc2ccccc2C12N(c1ccccc1Cl)N=C(c1ccccc1)N2c1ccc(Cl)cc1 (stereo not drawn) |  |  |  | 28.4 µM |  | 24.8 µM |  |  |  |  |  |  |  |  |
| O=C1Nc2ccc(Br)cc2C12N(c1ccccc1)N=C(c1ccccc1)N2c1cccc(Cl)c1 (stereo not drawn) | < 2 | 21.6 µM | 17.8 µM | 21.4 µM | < 2 | 3.5 µM | 15.7 µM | < 2 | >=2.4 | >=2.4 | >=2.4 | ≥ 2.4 |  |  |
| O=C1Nc2ccc(Br)cc2C12N(c1cccc(Cl)c1)N=C(c1ccccc1)N2c1cccc(Cl)c1 (stereo not drawn) | < 2 | 16.9 µM | 13.1 µM | 9.8 µM | < 2 | 10.7 µM | 12 µM | < 2 |  |  |  |  |  |  |
